From ChEMBL document CHEMBL1255291, “Potent antimalarial activity of histone deacetylase inhibitor analogues” (Antimicrob Agents Chemother, 2008)
The source made the active and inactive calls. The calls are words filed in the database; no cut-off is given here.

Key:
[1] = Selectivity index, ratio of IC50 for neonatal foreskin fibroblasts to IC50 for chloroquine-resistant Plasmodium falciparum Dd2
Plasmodium falciparum [2] = assay: Antimalarial activity against chloroquine-resistant Plasmodium falciparum Dd2 infected in O+ human erythrocytes by [3H]hypoxanthine incorporation assay; assay type: functional, organism-based
In short: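 Parasites cultured in O+ human erythrocytes in RPMI 1640 with 10% heat-inactivated human serum. Synchronous ring-stage infected cells were set at 0.25% parasitemia and 2.5% hematocrit, and growth was measured by [3H]hypoxanthine incorporation. IC50 was taken against DMSO controls by linear interpolation of inhibition curves. Chloroquine served as the internal control. Triplicate wells, at least four separate occasions.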

[3] = Toxicity in neonatal foreskin fibroblasts; assay type: ADME, cell-based; conditions: Fibroblast
Plasmodium falciparum [4] = assay: Antimalarial activity against chloroquine-sensitive Plasmodium falciparum 3D7 infected in O+ human erythrocytes by [3H]hypoxanthine incorporation assay; assay type: functional, organism-based; conditions: 3D7, 3 h
Plasmodium falciparum [5] = assay: Antimalarial activity against Plasmodium falciparum; assay type: functional, organism-based
In short: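 Dd2 and 3D7 grown in O-positive human erythrocytes, RPMI 1640 with 10% heat-inactivated human serum. Synchronous ring-stage infected cells, 0.25% parasitemia, 2.5% hematocrit; growth read as [3H]hypoxanthine incorporation versus DMSO controls. IC50 taken by linear interpolation of inhibition curves. Chloroquine as internal control; triplicate wells, at least four separate occasions.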

[6] = Selectivity index, ratio of IC50 for neonatal foreskin fibroblasts to IC50 for chloroquine-sensitive Plasmodium falciparum 3D7
Plasmodium falciparum [7] = assay: Antimalarial activity against Plasmodium falciparum infected in O+ human erythrocytes assessed as reduction in parasites at trophozoites stage at 50 nM after 48 hrs by Giemsa staining based microscopy; assay type: functional, organism-based
In short: (§1)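 Synchronous Dd2-infected erythrocytes at ring (~18 h postinvasion), trophozoite (~26 h) or schizont (~38 h) stage, starting parasitemia 0.2–1.0%, exposed to 50 or 200 nM; DMSO (<0.05%) vehicle controls. Parasitemia counted on Giemsa-stained thin smears over 2–4 days, at least 1,000 erythrocytes by two counters. 48 h means compared by ANOVA; three independent experiments.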

Plasmodium falciparum [8] = assay: Inhibition of HDAC in Plasmodium falciparum Dd2 infected in O+ human erythrocytes assessed as alteration of histone acetylation at 20 to 500 nM after 3.5 hrs by Westen blot; assay type: organism-based
In short: (§2)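 Late-trophozoite Dd2-infected erythrocytes (3 x 10^9) treated 3.5 h at 37°C at 20, 100 or 500 nM, DMSO vehicle controls. Saponin lysis, histones acid-extracted in 0.5 M HCl, acetone-precipitated, run on 15% SDS-PAGE (silver stain for loading). Western blot with anti-tetra-acetyl histone H4 antiserum (1:2,000), then HRP anti-rabbit (1:5,000).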

Plasmodium falciparum [9] = assay: Antimalarial activity against Plasmodium falciparum infected in O+ human erythrocytes assessed as reduction in parasites at trophozoites stage at 200 nM after 48 hrs by Giemsa staining based microscopy; assay type: functional, organism-based; in short: as §1
Plasmodium falciparum [10] = assay: Antimalarial activity against Plasmodium falciparum infected in O+ human erythrocytes assessed as reduction in parasites at ring stage at 50 nM after 48 hrs by Giemsa staining based microscopy; assay type: functional, organism-based; in short: as §1
Plasmodium falciparum [11] = assay: Antimalarial activity against Plasmodium falciparum infected in O+ human erythrocytes assessed as reduction in parasites at schizonts stage at 200 nM after 48 hrs by Giemsa staining based microscopy; assay type: functional, organism-based; in short: as §1
Plasmodium falciparum [12] = assay: Antimalarial activity against Plasmodium falciparum infected in O+ human erythrocytes assessed as reduction in parasites at ring stage at 200 nM after 48 hrs by Giemsa staining based microscopy; assay type: functional, organism-based; in short: as §1
Plasmodium falciparum [13] = assay: Antimalarial activity against Plasmodium falciparum infected in O+ human erythrocytes assessed as reduction in parasites at schizonts stage at 50 nM after 48 hrs by Giemsa staining based microscopy; assay type: functional, organism-based; in short: as §1
[14] = Toxicity in breast fibroblasts; assay type: cell-based; conditions: Fibroblast
[15] = Selectivity index, ratio of IC50 for human WI38 cells to IC50 for chloroquine-resistant Plasmodium falciparum Dd2
[16] = Selectivity index, ratio of IC50 for human WI38 cells to IC50 for chloroquine-sensitive Plasmodium falciparum 3D7
[17] = Toxicity in human WI38 cells; assay type: cell-based, WI-38
Plasmodium falciparum [18] = assay: Inhibition of HDAC in Plasmodium falciparum Dd2 infected in O+ human erythrocytes assessed as alteration of histone acetylation at 500 nM after 3.5 hrs by Westen blot; assay type: organism-based; in short: as §2
[19] = Toxicity in african green monkey Vero cells; assay type: cell-based; conditions: African green monkey (Chlorocebus sabaeus)
[20] = Selectivity index, ratio of IC50 for african green monkey (Cercopithecus aethiops) Vero cells to IC50 for chloroquine-sensitive Plasmodium falciparum D6; assay type: toxicity, cell-based; conditions: read-out: Ratio IC50
[21] = Selectivity index, ratio of IC50 for african green monkey (Cercopithecus aethiops) Vero cells to IC50 for chloroquine-resistant Plasmodium falciparum W2; assay type: toxicity, cell-based; conditions: read-out: Ratio IC50
Plasmodium falciparum [22] = assay: Antimalarial activity against chloroquine-resistant Plasmodium falciparum W2 infected in O+ human erythrocytes by [3H]hypoxanthine incorporation assay; assay type: functional, organism-based
Plasmodium falciparum [23] = assay: Antimalarial activity against chloroquine-sensitive Plasmodium falciparum D6 infected in O+ human erythrocytes by [3H]hypoxanthine incorporation assay; assay type: functional, organism-based

SMILES | Ratio IC50 [1] | IC50 (Plasmodium falciparum [2]) [nM] | IC50 [3] [nM] | IC50 (Plasmodium falciparum [4]) [nM] | Ratio IC50 [6] | further results
CN(C)c1ccc(NC(=O)[C@H](CSCCCC(=O)NO)NC(=O)c2ccc(N(C)C)cc2)cc1 | 12 | 48 | 600 | – | – | –
CC(C)(C)OC(=O)N[C@@H](CCCCCS)C(=O)NC1CCCC1 | – | 19900 | – | 15200 | – | –
CN(C)c1ccc(C(=O)N[C@@H](CSCCCC(=O)NO)C(=O)NCc2ccccc2)cc1 | 2 | 169 | 350 | – | – | –
O=C(CCCCCCCC(=O)NO)NO [AZELAIC BIS HYDROXAMIC ACID] | – | – | – | – | – | IC50 (Plasmodium falciparum [5]): 3200 nM
O=C(CCCCC[C@H](NC(=O)OCc1ccccc1)C(=O)Nc1ccc(-c2ccccc2)cc1)NO | 21 | 105 | 2200 | 29 | 76 | –
CC(NC(=O)c1ccccc1/N=C/c1c(O)ccc2ccccc12)c1ccccc1 (stereo not given) [SIRTINOL] | 2.7 | 9100 | > 25000 | 12900 | 1.9 | –
O=C(CCCSC[C@H](NC(=O)c1ccc(Br)cc1)C(=O)NCc1ccccc1)NO | 13 | 125 | 830 | – | – | –
O=C(/C=C/c1ccccc1)N[C@@H](CCCCCC(=O)NO)C(=O)Nc1cccc2cccnc12 | 32 | 39 | 1240 | 15 | 83 | inhibition (Plasmodium falciparum [7]): Active; inhibition (Plasmodium falciparum [8]): Active; inhibition (Plasmodium falciparum [9]): Active; inhibition (Plasmodium falciparum [10]): Active; inhibition (Plasmodium falciparum [11]): Active; inhibition (Plasmodium falciparum [12]): Active; inhibition (Plasmodium falciparum [13]): Active
O=C(CCCCC[C@H](NC(=O)c1ccc(Br)cc1)C(=O)Nc1ccc(-c2ccccc2)cc1)NO | 5 | 41 | 190 | 22 | 9 | –
O=C(/C=C\c1ccccc1)N[C@@H](CSCCCC(=O)NO)C(=O)NCc1ccccc1 | 2 | 339 | 800 | – | – | –
O=C(CCCCC[C@H](NC(=O)c1cc2ccccc2[nH]1)C(=O)Nc1cccc2cccnc12)NO | 10 | 33 | 337 | 13 | 26 | inhibition (Plasmodium falciparum [7]): Active; inhibition (Plasmodium falciparum [8]): Active; inhibition (Plasmodium falciparum [9]): Active; inhibition (Plasmodium falciparum [10]): Active; inhibition (Plasmodium falciparum [11]): Active; inhibition (Plasmodium falciparum [12]): Active; inhibition (Plasmodium falciparum [13]): Active
O=C(/C=C/c1ccccc1)N[C@@H](CCCCCC(=O)NO)C(=O)NCc1ccccc1 | 39 | 102 | 4010 | 34 | 118 | –
Nc1ccccc1NC(=O)c1ccc(CNC(=O)OCc2cccnc2)cc1 [ENTINOSTAT] | – | 7800 | – | 8300 | – | IC50 [14]: 20000 nM; selectivity ratio [15]: > 2.6; selectivity ratio [16]: > 2.4; IC50 [17]: > 20000 nM
CC(/C=C/C(=O)NO)=C\[C@@H](C)C(=O)c1ccc(N(C)C)cc1 [TRICHOSTATIN] | 25 | 8 | 200 | 11 | 18 | inhibition (Plasmodium falciparum [9]): Active; inhibition (Plasmodium falciparum [11]): Active; inhibition (Plasmodium falciparum [18]): Active; inhibition (Plasmodium falciparum [12]): Active
CN(C)c1ccc(C(=O)N[C@@H](CCCCCC(=O)NO)C(=O)Nc2cccc3cccnc23)cc1 | 8 | 71 | 570 | 19 | 30 | –
O=C(CCCCC[C@H](NC(=O)c1cc2ccccc2[nH]1)C(=O)NCc1ccccc1)NO | 20 | 63 | 1260 | 34 | 37 | –
O=C(CCCCCCC(=O)NO)NO [SUBEROHYDROXAMIC ACID] | – | – | – | – | – | IC50 [19]: > 20000 nM; selectivity ratio [20]: > 21; selectivity ratio [21]: > 21; IC50 (Plasmodium falciparum [22]): 1780 nM; IC50 (Plasmodium falciparum [23]): 940 nM
O=C(CCCCC[C@H](NC(=O)c1ccc(Br)cc1)C(=O)NCc1ccccc1)NO | 17 | 334 | 5860 | 91 | 64 | –
CN(C)c1ccc(C(=O)N[C@@H](CSCCCC(=O)NO)C(=O)Nc2ccc(-c3ccccc3)cc2)cc1 | 3 | 128 | 320 | – | – | –
CN(C)c1ccc(C(=O)N[C@@H](CSCCCC(=O)NO)C(=O)NC2CCCc3ccccc32)cc1 (stereo not given in full) | 7 | 305 | 2200 | – | – | –
